Reference: ChEMBL document CHEMBL1649247, “Fluoroquinolone resistance in Mycobacterium tuberculosis and mutations in gyrA and gyrB” (2009)
In brackets after ≈: the same amount, converted by molar mass. Activity calls are given as the source filed them. The calls are words filed in the database; no cut-off is given here.

Tests used:
[1] = test system: Mycobacterium tuberculosis; experiment: Antimycobacterial activity against multidrug-resistant Mycobacterium tuberculosis 01-2834 by resazurin microtiter assay; format: functional
Method in brief: (§1)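 Isolates taken from fresh Löwenstein-Jensen subcultures grown at 37°C for at most 4 weeks. Drug stocks 1 mg/ml in 0.1 N NaOH, filter sterilized, stored at −20°C less than 2 months. MIC read by resazurin microtiter assay following a previously described protocol.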

[2] = test system: Mycobacterium tuberculosis; experiment: Antimycobacterial activity against Mycobacterium tuberculosis 08-0787 harboring gyrA Asp94His mutant gene assessed as microbial susceptibility and deletion of codons 678 and 679 in gyrB mutant gene assessed as microbial susceptibility by agar proportion method; format: functional, organism-based
Method in brief: (§2)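 Clinical isolates freshly subcultured on Löwenstein-Jensen medium, held at 37°C no longer than 4 weeks. Fluoroquinolone stocks 1 mg/ml in 0.1 N NaOH, filter sterilized, kept at −20°C under 2 months. Standard proportion method on 7H11 agar; breakpoints 2 mg/liter ofloxacin, 0.5 mg/liter moxifloxacin and gatifloxacin; scored susceptible or resistant.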

[3] = test system: Mycobacterium tuberculosis; experiment: Antimycobacterial activity against multidrug-resistant Mycobacterium tuberculosis 08-0797 harboring gyrA Ala90Val mutant gene by resazurin microtiter assay; format: functional
Method in brief: (§3)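 MIC was read by resazurin microtiter assay against ofloxacin, moxifloxacin and gatifloxacin. Isolates were used as fresh Löwenstein-Jensen subcultures kept at 37°C for no longer than 4 weeks.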

[4] = test system: Mycobacterium tuberculosis; experiment: Antimycobacterial activity against multidrug-resistant Mycobacterium tuberculosis 08-0785 harboring gyrA Ala90Val mutant gene by resazurin microtiter assay; format: functional; method in brief: as §3
[5] = test system: Mycobacterium tuberculosis; experiment: Antimycobacterial activity against multidrug-resistant Mycobacterium tuberculosis 01-2230 harboring gyrA Asp94Gly mutant gene assessed as microbial susceptibility by agar proportion method; format: functional, organism-based; method in brief: as §2
[6] = test system: Mycobacterium tuberculosis; experiment: Antimycobacterial activity against multidrug-resistant Mycobacterium tuberculosis 01-0172 harboring gyrA Asp94Ala mutant gene assessed as microbial susceptibility by agar proportion method; format: functional, organism-based; method in brief: as §2
[7] = test system: Mycobacterium tuberculosis; experiment: Antimycobacterial activity against multidrug-resistant Mycobacterium tuberculosis 04-0519 harboring gyrA Ala90Val and Asp94Asn mutant gene assessed as microbial susceptibility by agar proportion method; format: functional, organism-based
Method in brief: (§4)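 Clinical isolates freshly subcultured on Löwenstein-Jensen medium at 37°C for no more than 4 weeks. Susceptibility by standard proportion method on 7H11 agar at breakpoints of 2 mg/liter ofloxacin and 0.5 mg/liter moxifloxacin and gatifloxacin. Drug stocks 1 mg/ml in 0.1 N NaOH, filter sterilized, held at −20°C under 2 months. Isolates scored susceptible or resistant.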

[8] = test system: Mycobacterium tuberculosis; experiment: Antimycobacterial activity against Mycobacterium tuberculosis 00-0715 harboring gyrA Ala90Val mutant gene by resazurin microtiter assay; format: functional; method in brief: as §1
[9] = test system: Mycobacterium tuberculosis; experiment: Antimycobacterial activity against Mycobacterium tuberculosis 04-0649 harboring gyrA Asp94Asn mutant gene by resazurin microtiter assay; format: functional; method in brief: as §1
[10] = test system: Mycobacterium tuberculosis; experiment: Antimycobacterial activity against multidrug-resistant Mycobacterium tuberculosis 08-0744 harboring gyrA Asp94Tyr mutant gene assessed as microbial susceptibility by agar proportion method; format: functional, organism-based; method in brief: as §4
[11] = test system: Mycobacterium tuberculosis; experiment: Antimycobacterial activity against multidrug-resistant Mycobacterium tuberculosis 99-1914 harboring gyrA Asp94Gly mutant gene assessed as microbial susceptibility by agar proportion method; format: functional, organism-based; method in brief: as §4
[12] = test system: Mycobacterium tuberculosis; experiment: Antimycobacterial activity against multidrug-resistant Mycobacterium tuberculosis 08-0777 assessed as microbial susceptibility by agar proportion method; format: functional, organism-based; method in brief: as §4
[13] = test system: Mycobacterium tuberculosis; experiment: Antimycobacterial activity against Mycobacterium tuberculosis 08-0769 harboring gyrA putative promoter mutant gene assessed as microbial susceptibility by agar proportion method; format: functional, organism-based; method in brief: as §2
[14] = test system: Mycobacterium tuberculosis; experiment: Antimycobacterial activity against multidrug-resistant Mycobacterium tuberculosis 02-1234 harboring gyrA Asn533Thr gyrB mutant gene assessed as microbial susceptibility by agar proportion method; format: functional, organism-based; method in brief: as §2
[15] = test system: Mycobacterium tuberculosis; experiment: Antimycobacterial activity against Mycobacterium tuberculosis 08-0769 harboring gyrA putative promoter mutant gene by resazurin microtiter assay; format: functional; method in brief: as §1
[16] = test system: Mycobacterium tuberculosis; experiment: Antimycobacterial activity against multidrug-resistant Mycobacterium tuberculosis 01-1647 harboring gyrA Ala90Val mutant gene by resazurin microtiter assay; format: functional; method in brief: as §1
[17] = test system: Mycobacterium tuberculosis; experiment: Antimycobacterial activity against multidrug-resistant Mycobacterium tuberculosis 08-0821 harboring gyrA Asp94Tyr mutant gene assessed as microbial susceptibility by agar proportion method; format: functional, organism-based; method in brief: as §4
[18] = test system: Mycobacterium tuberculosis; experiment: Antimycobacterial activity against Mycobacterium tuberculosis 02-1975 harboring gyrA Asp94Gly mutant gene assessed as microbial susceptibility by agar proportion method; format: functional, organism-based; method in brief: as §2
[19] = test system: Mycobacterium tuberculosis; experiment: Antimycobacterial activity against multidrug-resistant Mycobacterium tuberculosis 03-0738 harboring gyrA Ala90Val mutant gene by resazurin microtiter assay; format: functional; method in brief: as §3
[20] = test system: Mycobacterium tuberculosis; experiment: Antimycobacterial activity against multidrug-resistant Mycobacterium tuberculosis 01-0930 harboring gyrA Ala90Val mutant gene assessed as microbial susceptibility by agar proportion method; format: functional, organism-based; method in brief: as §2
[21] = test system: Mycobacterium tuberculosis; experiment: Antimycobacterial activity against multidrug-resistant Mycobacterium tuberculosis 08-0797 harboring gyrA Ala90Val mutant gene assessed as microbial susceptibility by agar proportion method; format: functional, organism-based; method in brief: as §4
[22] = test system: Mycobacterium tuberculosis; experiment: Antimycobacterial activity against multidrug-resistant Mycobacterium tuberculosis 02-2934 harboring gyrA Ala90Val mutant gene by resazurin microtiter assay; format: functional; method in brief: as §1
[23] = test system: Mycobacterium tuberculosis; experiment: Antimycobacterial activity against multidrug-resistant Mycobacterium tuberculosis 08-0777 by resazurin microtiter assay; format: functional; method in brief: as §3
[24] = test system: Mycobacterium tuberculosis; experiment: Antimycobacterial activity against multidrug-resistant Mycobacterium tuberculosis 08-0785 harboring gyrA Ala90Val mutant gene assessed as microbial susceptibility by agar proportion method; format: functional, organism-based; method in brief: as §4
[25] = test system: Mycobacterium tuberculosis; experiment: Antimycobacterial activity against multidrug-resistant Mycobacterium tuberculosis 08-0757 harboring gyrA Ala90Val mutant gene assessed as microbial susceptibility by agar proportion method; format: functional, organism-based; method in brief: as §4
[26] = test system: Mycobacterium tuberculosis; experiment: Antimycobacterial activity against multidrug-resistant Mycobacterium tuberculosis 08-0810 harboring gyrA Asp94Tyr mutant gene by resazurin microtiter assay; format: functional; method in brief: as §3
[27] = test system: Mycobacterium tuberculosis; experiment: Antimycobacterial activity against multidrug-resistant Mycobacterium tuberculosis 08-0810 harboring gyrA Asp94Tyr mutant gene assessed as microbial susceptibility by agar proportion method; format: functional, organism-based; method in brief: as §4
[28] = test system: Mycobacterium tuberculosis; experiment: Antimycobacterial activity against multidrug-resistant Mycobacterium tuberculosis 01-2834 by agar proportion method; format: functional, organism-based; method in brief: as §2
[29] = test system: Mycobacterium tuberculosis; experiment: Antimycobacterial activity against multidrug-resistant Mycobacterium tuberculosis 01-2230 harboring gyrA Asp94Gly mutant gene by resazurin microtiter assay; format: functional; method in brief: as §1
[30] = test system: Mycobacterium tuberculosis; experiment: Antimycobacterial activity against multidrug-resistant Mycobacterium tuberculosis 02-0319 harboring gyrA Asp94Ala mutant gene by resazurin microtiter assay; format: functional; method in brief: as §1
[31] = test system: Mycobacterium tuberculosis; experiment: Antimycobacterial activity against multidrug-resistant Mycobacterium tuberculosis 04-0519 harboring gyrA Ala90Val and Asp94Asn mutant gene by resazurin microtiter assay; format: functional; method in brief: as §3
[32] = test system: Mycobacterium tuberculosis; experiment: Antimycobacterial activity against multidrug-resistant Mycobacterium tuberculosis 02-2399 harboring gyrA Asp94Tyr mutant gene by resazurin microtiter assay; format: functional; method in brief: as §1
[33] = test system: Mycobacterium tuberculosis; experiment: Antimycobacterial activity against multidrug-resistant Mycobacterium tuberculosis 08-0821 harboring gyrA Asp94Tyr mutant gene by resazurin microtiter assay; format: functional; method in brief: as §3
[34] = test system: Mycobacterium tuberculosis; experiment: Antimycobacterial activity against multidrug-resistant Mycobacterium tuberculosis 08-0779 assessed as microbial susceptibility by agar proportion method; format: functional, organism-based; method in brief: as §4
[35] = test system: Mycobacterium tuberculosis; experiment: Antimycobacterial activity against multidrug-resistant Mycobacterium tuberculosis 02-1234 harboring gyrA Asn533Thr gyrB mutant gene by resazurin microtiter assay; format: functional; method in brief: as §1
[36] = test system: Mycobacterium tuberculosis; experiment: Antimycobacterial activity against multidrug-resistant Mycobacterium tuberculosis 08-0791 harboring gyrA Ala90Val mutant gene assessed as microbial susceptibility by agar proportion method; format: functional, organism-based; method in brief: as §4
[37] = test system: Mycobacterium tuberculosis; experiment: Antimycobacterial activity against Mycobacterium tuberculosis 08-0773 harboring gyrA Pro8Ala mutant gene assessed as microbial susceptibility by agar proportion method; format: functional, organism-based; method in brief: as §2

| SMILES | MIC [1] | Activity [2] | MIC [3] | MIC [4] | Activity [5] | Activity [6] | Activity [7] | MIC [8] | MIC [9] | Activity [10] | Activity [11] | Activity [12] | Activity [13] | Activity [14] | MIC [15] | MIC [16] | Activity [17] | Activity [18] | MIC [19] | Activity [20] | other results |
| --- | --- | --- | --- | --- | --- | --- | --- | --- | --- | --- | --- | --- | --- | --- | --- | --- | --- | --- | --- | --- | --- |
| COc1c(N2CCNC(C)C2)c(F)cc2c(=O)c(C(=O)O)cn(C3CC3)c12 (stereo unspecified) [GATIFLOXACIN] | 0.5 µg/mL (≈ 1.33 µM) | inactive | 0.5 µg/mL (≈ 1.33 µM) | 1 µg/mL (≈ 2.66 µM) | inactive | inactive | inactive | 0.5 µg/mL (≈ 1.33 µM) | 1 µg/mL (≈ 2.66 µM) | inactive | inactive | Active | Active | inactive | 0.125 µg/mL (≈ 0.333 µM) | 0.5 µg/mL (≈ 1.33 µM) | inactive | inactive | 0.25 µg/mL (≈ 0.666 µM) | inactive | Activity [21]: inactive; MIC [22]: 0.25 µg/mL (≈ 0.666 µM); MIC [23]: ≤ 0.062 µg/mL; Activity [24]: inactive; Activity [25]: inactive; MIC [26]: 1 µg/mL (≈ 2.66 µM); Activity [27]: inactive; Activity [28]: inactive; MIC [29]: 1 µg/mL (≈ 2.66 µM); MIC [30]: 0.25 µg/mL (≈ 0.666 µM); MIC [31]: >4 µg/mL; MIC [32]: 0.25 µg/mL (≈ 0.666 µM); MIC [33]: 1 µg/mL (≈ 2.66 µM); Activity [34]: Active; MIC [35]: 0.5 µg/mL (≈ 1.33 µM); Activity [36]: inactive; Activity [37]: Active |
| COc1c(N2C[C@@H]3CCCN[C@@H]3C2)c(F)cc2c(=O)c(C(=O)O)cn(C3CC3)c12 [MOXIFLOXACIN] | 1 µg/mL (≈ 2.49 µM) | inactive | 1 µg/mL (≈ 2.49 µM) | 2 µg/mL (≈ 4.98 µM) | inactive | inactive | inactive | 0.5 µg/mL (≈ 1.25 µM) | 4 µg/mL (≈ 9.96 µM) | inactive | inactive | Active | Active | inactive | <=0.125 mg/L | 0.5 µg/mL (≈ 1.25 µM) | inactive | inactive | 0.25 µg/mL (≈ 0.623 µM) | inactive | Activity [21]: inactive; MIC [22]: 0.25 µg/mL (≈ 0.623 µM); MIC [23]: ≤ 0.125 µg/mL; Activity [24]: inactive; Activity [25]: inactive; MIC [26]: 2 µg/mL (≈ 4.98 µM); Activity [27]: inactive; Activity [28]: inactive; MIC [29]: 2 µg/mL (≈ 4.98 µM); MIC [30]: 0.5 µg/mL (≈ 1.25 µM); MIC [31]: >8 µg/mL; MIC [32]: 0.5 µg/mL (≈ 1.25 µM); MIC [33]: 4 µg/mL (≈ 9.96 µM); Activity [34]: Active; MIC [35]: 0.5 µg/mL (≈ 1.25 µM); Activity [36]: inactive; Activity [37]: Active |
| CC1COc2c(N3CCN(C)CC3)c(F)cc3c(=O)c(C(=O)O)cn1c23 (stereo unspecified) [OFLOXACIN] | 4 µg/mL (≈ 11.1 µM) | inactive | 4 µg/mL (≈ 11.1 µM) | 8 µg/mL (≈ 22.1 µM) | inactive | inactive | inactive | 4 µg/mL (≈ 11.1 µM) | 16 µg/mL (≈ 44.3 µM) | inactive | inactive | Active | Active | Active | 1 µg/mL (≈ 2.77 µM) | 4 µg/mL (≈ 11.1 µM) | inactive | inactive | 4 µg/mL (≈ 11.1 µM) | inactive | Activity [21]: inactive; MIC [22]: 4 µg/mL (≈ 11.1 µM); MIC [23]: 0.5 µg/mL (≈ 1.38 µM); Activity [24]: inactive; Activity [25]: inactive; MIC [26]: 8 µg/mL (≈ 22.1 µM); Activity [27]: inactive; Activity [28]: inactive; MIC [29]: 8 µg/mL (≈ 22.1 µM); MIC [30]: 4 µg/mL (≈ 11.1 µM); MIC [31]: >32 µg/mL; MIC [32]: 4 µg/mL (≈ 11.1 µM); MIC [33]: 8 µg/mL (≈ 22.1 µM); Activity [34]: Active; MIC [35]: 1 µg/mL (≈ 2.77 µM); Activity [36]: inactive; Activity [37]: Active |
